Only some compounds are listed: those with a hit (about 4.7% of all), similar ones and a draw of the others.
IMP-1 inhibitor: IMP-1 metallo-beta-lactamase inhibitors, primary screen, biochemical, epi-absorbance readout, Pseudomonas aeruginosa enzyme | purified IMP-1, nitrocefin hydrolysis, epi-absorbance fluorescence | AID 1556, 2009 | metallo-beta-lactamase IMP-1 (Pseudomonas aeruginosa) | inhibition, % at 5.6 µM | actives 0.45% (n = 290,000);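 active means inhibition above the mean plus 3 SD of all compounds in the same screening run, cut at about 4.5% in these data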;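 further: 0% = IMP-1 with DMSO and 100% = DMSO wells lacking enzyme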
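System: Purified IMP-1 | Read-out basis: Percent enzyme inhibition | Controls: IMP-1 with DMSO as 0%, enzyme-free DMSO as 100% | Replicates: One well per compound | Doses: 5.6 µM nominal single concentration | Detection: Epi-absorbance fluorescence, 480 nm excitation, 530 nm emission | Incubation: 25 °C, 15 min preincubation, 25 min reaction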
Mdm2-MdmX inh: inhibitors of human Mdm2-MdmX association, primary screen, cell-based, luminescence, split luciferase, SaOS-2, uHTS; actives 3% (n = 330,000); SaOS-2 split-luciferase Mdm2/MdmX complementation; Protein Mdm4 (Homo sapiens) + E3 ubiquitin-protein ligase Mdm2 (Homo sapiens), …; inhibition, % at 8 µM; AID 485346, 2010;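 active means inhibition of at least 50% at 8 µM in the primary screen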
Target sequence (O15151 whole entry, looked up): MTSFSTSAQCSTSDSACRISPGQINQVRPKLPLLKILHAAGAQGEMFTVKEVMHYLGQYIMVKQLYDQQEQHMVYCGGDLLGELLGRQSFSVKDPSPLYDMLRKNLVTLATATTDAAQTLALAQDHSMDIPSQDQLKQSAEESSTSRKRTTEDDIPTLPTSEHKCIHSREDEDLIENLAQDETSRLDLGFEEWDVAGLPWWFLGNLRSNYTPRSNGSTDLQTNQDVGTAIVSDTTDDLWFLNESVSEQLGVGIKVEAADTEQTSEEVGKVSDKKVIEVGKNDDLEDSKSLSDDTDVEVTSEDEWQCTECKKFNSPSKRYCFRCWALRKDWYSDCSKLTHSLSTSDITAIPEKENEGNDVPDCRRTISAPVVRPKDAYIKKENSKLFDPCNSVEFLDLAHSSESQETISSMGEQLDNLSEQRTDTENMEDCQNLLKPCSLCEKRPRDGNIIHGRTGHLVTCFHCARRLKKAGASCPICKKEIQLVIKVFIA
Target sequence (Q00987 whole entry, looked up): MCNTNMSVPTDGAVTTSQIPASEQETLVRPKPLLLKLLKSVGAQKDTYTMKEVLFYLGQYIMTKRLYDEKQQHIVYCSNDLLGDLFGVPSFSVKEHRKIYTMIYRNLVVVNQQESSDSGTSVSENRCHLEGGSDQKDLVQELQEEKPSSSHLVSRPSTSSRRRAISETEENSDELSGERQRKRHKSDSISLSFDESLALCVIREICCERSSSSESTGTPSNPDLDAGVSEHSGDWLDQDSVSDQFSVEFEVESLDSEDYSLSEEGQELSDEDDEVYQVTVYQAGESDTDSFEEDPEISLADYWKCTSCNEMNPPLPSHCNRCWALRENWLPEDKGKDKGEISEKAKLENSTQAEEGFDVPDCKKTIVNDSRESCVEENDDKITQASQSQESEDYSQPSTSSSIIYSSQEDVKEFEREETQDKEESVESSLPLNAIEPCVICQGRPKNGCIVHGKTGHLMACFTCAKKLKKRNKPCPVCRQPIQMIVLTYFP
VIM-2 inhibitor: VIM-2 metallo-beta-lactamase inhibitors, primary screen, biochemical, epi-absorbance readout, Pseudomonas aeruginosa enzyme; AID 1527, 2009; actives 0.89% (n = 290,000); purified VIM-2, nitrocefin hydrolysis, epi-absorbance fluorescence; inhibition, % at 5.6 µM;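 active means inhibition above the mean of all tested compounds plus 3 SD, cutoff set per screening run, cut at about 7.5% in these data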;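 further: red hydrolysis product quenches plate fluorescence so inhibitors raise well fluorescence; 0% = enzyme with DMSO and 100% = DMSO without enzyme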
Jurkat NFkB inh: inhibitors of induced NF-kB luciferase reporter, primary screen, TCR NF-kB activation inhibitor project, cell-based, luminescence, uHTS; Jurkat, PMA/ionomycin-induced NF-kB luciferase reporter; inhibition, % at 4 µM; actives 0.53% (n = 330,000); AID 435003, 2010; in the data active means inhibition above about 50%
aSyn UTR inh: MLPCN primary screen, SNCA 5' untranslated region | inhibition, % (tested at 7.5 µM) | actives 0.82% (n = 300,000) | alpha-synuclein 5'UTR reporter, inhibitor activity; in the data active means inhibition above about 60%; inconclusive means no clear call, values can overlap the other calls;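 further: H4 neuroglioblastoma cells stably carrying SNCA 5'UTR luciferase fusion; 0% = DMSO wells and 100% = positive control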
697 NFkB inh: inhibitors of PMA/ionomycin-induced NF-kB reporter, 697 cells, primary screen, B-cell NF-kB inhibitor project, cell-based, luminescence, uHTS. AID 435022, 2010. actives 0.33% (n = 330,000). 697 B-cell NF-kB luciferase reporter, 16 h. inhibition, % at 4 µM; in the data active means inhibition above about 35%
Mdm2-MdmX conf: Mdm2-MdmX complex disruptors, retested hits, confirmation, luminescence, single concentration | Mdm2-MdmX binding, luminescent assay | AID 489028, 2010 | inhibition, % at 8 µM | actives 55% (n = 10,000) | shares compounds with Mdm2-MdmX inh; in the data active means inhibition above about 40%
FLuc counter: full-length luciferase signal inhibition, confirmation, counter-screen for Mdm2/MdmX interaction inhibitor project, cell-based, single concentration, SaOS-2. shares compounds with Mdm2-MdmX inh. SaOS-2 full-length luciferase counterscreen, luminescence. inhibition, % at 8 µM. actives 77% (n = 6,200);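 active means mean inhibition at 8 µM reaching about 37%, which flags the compound as non-specific, limit read from the data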;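 further: p53-null SaOS-2 cells with luciferase driven by a doxycycline-inducible promoter; compound on cells about two nights before reading with doxycycline added after day one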
Numbers without * were called inactive; i = inactive; u = inconclusive; x = no result shown.

SMILES	IMP-1 inhibitor	Mdm2-MdmX inh	VIM-2 inhibitor	Jurkat NFkB inh	aSyn UTR inh	697 NFkB inh	Mdm2-MdmX conf	FLuc counter
CN1CCN(c2ncnc3scc(-c4ccccc4Cl)c23)CC1	-1	70*	-1	18	-5	-7	79*	29
COc1ccc(-c2oc3ccc(N4CCOCC4)cc3c2C#CC2(O)CCCCC2)cc1	x	73*	x	-35	-118	-10	59*	54*
CCc1nc2sc3c(O)cc(=O)[nH]c3c2cc1C	-3	22	-4	1	7	8	x	x
CN(NC(=O)c1cccc(Cl)c1)c1nc(-c2ccccc2)nnc1C(F)(F)F	-3	59*	-4	5	x	-11	57*	53*
C/C(=N\N=C(N)N)c1ccc(Cl)c(Cl)c1	-2	56*	1	-11	-10	1	38	x
Cc1noc(NS(=O)(=O)c2ccc(NC(=O)c3cccc(S(=O)(=O)Nc4ccccc4F)c3)cc2)c1C	x	0	x	2	x	0	x	x
O=C(NCc1ccc(F)cc1)C(=O)Nc1nc(C23CC4CC(CC(C4)C2)C3)cs1	0	59*	-1	13	44	-12	30	x
COc1cc(NC(=O)c2cnc(NCc3ccccc3)nc2C)cc(OC)c1OC	-4	29	-2	7	6	-8	x	x
O=C(Nc1nc2c(s1)CCCC2)c1nn(Cc2ccccc2)c(=O)c2ccccc12	-2	23	-1	11	21	-23	x	x
N=c1n(CCN2CCCCC2)c2ccccc2n1CC(O)c1ccc(Cl)c(Cl)c1 (configuration not stated)	-2	99*	-1	16	-38	6	96*	56*
O=C(Nc1nc(-c2ccccc2)cs1)C1COc2ccccc2O1 (configuration not stated)	-2	-7	-4	11	-31	12	x	x
Cn1c(SCC(=O)Nc2cccc(C(=O)O)c2)nnc1-c1cc2cc(Br)ccc2o1	-3	-8	-2	4	-14	14	x	x
O=C(CCS(=O)(=O)c1ccc(Cl)cc1)Nc1ccccc1Br	-3	5	-3	-6	-5	-5	x	x
O=C(COC(=O)c1ncc(Cl)c(Cl)c1Cl)Nc1cccnc1Cl	x	2	x	0	-13	-5	x	x
COc1ccc(-c2c[n+]3c4n2CCCCC4=C(c2ccccc2)C3)cc1	-5	67*	1	15	-13	17	17	x
O=C(NCc1ccccc1)N1CCNCC1	-2	13	-1	5	2	18	x	x
CC1CCN(C(=O)COC(=O)Cn2cnc3ccccc32)CC1	x	21	x	-1	x	12	x	x
CCN(CC)CCCN1C(=O)c2oc3ccccc3c(=O)c2C1c1cccc(OC)c1OC (configuration not stated)	-3	27	1	-2	-32	16	x	x
O=C(COC(=O)c1ccccc1)Nc1cccc(S(=O)(=O)N2CCCCC2)c1	x	14	x	14	x	11	x	x
O=C(Cn1nc(-c2ccccc2)ccc1=O)N1CCCCC1	-4	-4	-5	3	-3	0	x	x
COc1ccc2c(c1)c(/C=N/Nc1nc3ccccc3[nH]1)c(C)n2C	-2	93*	-4	15	-115	-10	37	68*
CN(C)c1ccc(/C=C/c2nc3ccccc3s2)cc1	-2	64*	-2	-34	81*	-188	-42	x
CC1CC(=O)c2c(cc3c(-c4c(O)cc(O)c5c(O)c6c(cc45)OC(C)CC6=O)c(O)cc(O)c3c2O)O1 (configuration not stated)	-1	100*	-3	-3	70*	-1	93*	5
CC(=O)Nc1ccc(NC(=O)/C=C/c2ccc3c(c2)OCO3)cc1	0	-2	-2	-16	-51	12	x	x
COC(=O)c1c(C)oc2ccc(N(C(=O)Oc3ccccc3)S(=O)(=O)c3ccc(Cl)c([N+](=O)[O-])c3)cc12	-2	96*	0	-4	5	8	-12	x
SMILES	IMP-1 inhibitor	Mdm2-MdmX inh	VIM-2 inhibitor	Jurkat NFkB inh	aSyn UTR inh	697 NFkB inh	Mdm2-MdmX conf	FLuc counter
COc1ccc(-c2[nH]ncc2N=Nc2ccccc2)cc1	-2	66*	-2	-5	2	-68	58*	85*
COCc1cccc(C2=CC(=O)C[C@H](c3ccc(F)cc3)C2)c1	x	-23	x	-9	x	-10	x	x
O=C(N/N=C/c1c[nH]c2ccccc12)c1cc(-c2cccc3ccccc23)n[nH]1	-3	58*	-1	39	-24	-20	2	x
Cc1ccccc1NS(=O)(=O)c1cc2c(cc1C)N(C)CCO2	-3	-6	-3	-8	17	14	x	x
CCOc1ccc2nc(NC(=O)CC3Oc4ccccc4NC3=O)sc2c1 (configuration not stated)	-1	62*	-3	3	-16	15	34	63*
CCOC(=O)N1CCN(CC(O)COc2ccc(C)cc2C(C)(C)C)CC1 (configuration not stated)	-4	10	0	16	21	2	x	x
COc1cc(-c2nnc(COc3ccc4cc(Br)ccc4c3)o2)cc(OC)c1OC	-1	60*	-2	10	23	26	8	x
CC1CCCN(C(=O)CN2C(=O)NC(C)(c3ccc4ccccc4c3)C2=O)C1 (configuration not stated)	x	24	x	20	x	15	x	x
Fc1ccc(-c2csc3ncnc(N4CCc5ccccc5C4)c23)cc1	-1	51*	1	13	38	4	27	x
O=C(CSc1nc2c(sc3ccccc32)c(=O)n1CCCN1CCCC1)NCc1ccccc1	-4	54*	-3	-8	-40	16	31	x
Cc1cc(Br)c(OCc2ccc(C(=O)N/N=C/c3ccc[nH]3)cc2)c(Br)c1	x	98*	x	-4	x	0	94*	11
CCOc1ccc(C(=O)Nc2cccc(-c3nc4cccnc4o3)c2)cc1Cl	0	56*	-2	-11	-27	3	54*	42*
Cc1c(-c2ccccc2)nc(N)c(C#N)c1-c1cccnc1	-1	26	0	4	35	2	x	x
COc1ccc(N2C(=O)N3[C@@H]4c5ccccc5OC[C@@H]4[C@@H](c4ccccc4)[C@@]3(C)C2=O)cc1	x	33	x	-16	x	9	x	x

Screens: PubChem, several laboratories
